Most compounds without a hit are left out; they make up all but 3% or so of the library.
NPY Y2 blocker – blocks the human neuropeptide Y Y2 receptor; inhibition, % at 2.7 µM; NPY-Y2 expressing cells, antagonist mode; 0.99% of 140,000 active; in the data active = inhibition above about 17%;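 note: 0% = vehicle with agonist challenge and 100% = reference antagonist with challenge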
Target sequence (P49146 whole entry, looked up): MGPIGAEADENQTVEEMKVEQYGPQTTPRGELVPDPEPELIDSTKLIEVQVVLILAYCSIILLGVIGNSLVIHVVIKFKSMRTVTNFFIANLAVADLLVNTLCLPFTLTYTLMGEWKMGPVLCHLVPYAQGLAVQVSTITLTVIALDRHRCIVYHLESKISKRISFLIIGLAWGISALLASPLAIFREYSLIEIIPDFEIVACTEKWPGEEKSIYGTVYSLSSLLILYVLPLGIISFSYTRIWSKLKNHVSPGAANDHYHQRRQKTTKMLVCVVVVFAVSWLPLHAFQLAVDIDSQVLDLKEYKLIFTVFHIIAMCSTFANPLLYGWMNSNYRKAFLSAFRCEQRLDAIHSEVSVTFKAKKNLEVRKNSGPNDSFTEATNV
NPY1 pot ag – potentiators or agonists of human neuropeptide Y receptor Y1; P25929; NPY-Y1 expressing cells, potentiator/agonist activation; activation, % at 3.6 µM; 0.37% of 220,000 active; AID 1304; in the data active = activation above about 33%, passing the limit was not always enough;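 note: cells stimulated with NPY at EC10 then isoproterenol at EC100; 0% = low agonist plus stimulus and 100% = saturating agonist plus stimulus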
Target sequence (P25929 whole entry, looked up): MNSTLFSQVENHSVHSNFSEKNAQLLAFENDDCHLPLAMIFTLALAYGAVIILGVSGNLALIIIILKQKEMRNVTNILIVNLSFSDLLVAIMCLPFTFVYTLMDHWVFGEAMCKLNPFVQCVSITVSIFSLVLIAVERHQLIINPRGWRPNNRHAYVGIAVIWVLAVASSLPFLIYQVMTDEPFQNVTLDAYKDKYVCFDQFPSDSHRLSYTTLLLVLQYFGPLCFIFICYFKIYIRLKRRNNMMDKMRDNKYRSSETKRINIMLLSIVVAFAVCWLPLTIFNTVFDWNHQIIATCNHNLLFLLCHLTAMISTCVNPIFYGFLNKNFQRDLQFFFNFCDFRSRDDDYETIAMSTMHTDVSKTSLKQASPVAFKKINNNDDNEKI
NPY-Y1 antag – antagonists of human neuropeptide Y receptor Y1 | P25929 | HEK293-CNG Y1 cells, membrane potential fluorescence; NPY at EC95, then isoproterenol | inhibition, % at 3.6 µM | 1% of 200,000 active | AID 1040;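 active = inhibition above the campaign mean inhibition of all tested compounds plus 3 SD, cut at about 20% in these data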;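 note: 0% = DMSO wells given NPY plus isoproterenol and 100% = isoproterenol alone without NPY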
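material = HEK293 cells with Y1 receptor plus CNG channel | also added = NPY 25 nM then isoproterenol 1 µM plus Ro 20-1724 25 µM | schedule = dye 3 h, compound 60 min room temperature, stimulation 45 min | measured by = membrane potential fluorescence | benchmarks = high control isoproterenol alone, low control NPY with isoproterenol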
Wee1 stabilizer – human Wee1 degradation inhibition, primary screen; reporter increase, % at 5 µM; P30291; HeLa Luc-Wee1K328M stability, luciferase luminescence; 100% = proteasome inhibitor MG132 effect; 1.2% of 220,000 active;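 active = activation above the mean of all tested compounds plus 3 SD, set per screening run, cut at about 8.8% in these data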;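 note: cells exposed to compound for 20 h before luminescence read; 0% = DMSO alone and 100% = MG132 at 30 µM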
Hsp70 act – switches on Hsp70 transcription; activation, % at 10 µM; HeLa Hsp70 promoter luciferase reporter, luminescence; scaled: vehicle 0, proteasome-inhibitor control 100%; 0.04% of 200,000 active; AID 1203;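 active = activation above the mean across all tested compounds plus 3 SD, cutoff set per campaign, cut at about 5.5% in these data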;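 note: 100% = MG132 at 30 µM as the positive control and 0% = DMSO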
NPY2 pot ag – potentiators or agonists of human neuropeptide Y receptor Y2 | cells expressing NPY-Y2, potentiator/agonist read-out | AID 1359 | P49146 | activation, % at 3.6 µM | 0.45% of 220,000 active; in the data active = activation above about 27%;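 note: cells stimulated with NPY near EC25 plus isoproterenol at EC100; 0% = vehicle plus submaximal agonist and 100% = vehicle plus saturating agonist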
Wee1 degr conf – confirmation of human Wee1 degradation inhibitors; shares compounds with Wee1 stabilizer; HeLa Luc-Wee1K328M degradation, luminescence; vehicle 0%, proteasome-blocked wells 100%; activation, % at 5 µM; 4% of 1,100 active; AID 1410; in the data active = activation above about 8.9%
NPY-Y2 pot conf – human NPY-Y2 potentiation or agonism, confirmation; shares compounds with NPY2 pot ag; cell-based NPY-Y2 potentiator/agonist assay; activation, % at 3.6 µM; 20% of 450 active; AID 1539; in the data active = activation above about 33%
NPY-Y1 counter – potentiates or activates NPY-Y1, counter-screen for NPY-Y2 hits | shares compounds with NPY2 pot ag | activation, % at 3.6 µM | Y1 HEK293-CNG cells, membrane potential fluorescence | 20% of 450 active; in the data active = activation above about 45%;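 note: cells stimulated with submaximal NPY then isoproterenol with phosphodiesterase inhibitor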
NPY-Y1 ag 2 – activates human NPY-Y1, counter-screen for NPY-Y2 potentiators; activation, % at 3.6 µM; AID 1702; HEK293 Y1-CNGC, membrane potential fluorescence, agonism; 37% of 450 active; shares compounds with NPY2 pot ag;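 active = activation above the mean of DMSO-only control wells plus 3 SD, cut at about 18% in these data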;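 note: cells stimulated with 1 µM isoproterenol plus the PDE inhibitor Ro 20-1724; 0% = isoproterenol with DMSO and no NPY and 100% = 40 nM NPY; Y1 agonists lower the membrane potential dye signal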
CNGC inh – blocks CNG channel activity, counter-screen for NPY-Y2 potentiators; shares compounds with NPY2 pot ag; HEK293-CNG parental, isoproterenol cAMP, membrane potential fluorescence; inhibition, % at 3.6 µM; 32% of 450 active; AID 1703;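 active = inhibition above the control-well mean plus 3 SD of those wells, cut at about 22% in these data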;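 note: 0% = DMSO with isoproterenol and 100% = DMSO without isoproterenol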
Y2 agonist ctr – activates human NPY-Y2 receptor in potentiator counter-screen; shares compounds with NPY2 pot ag; HEK293 Y2/CNGC cells, membrane potential fluorescence, agonist mode; activation, % at 3.6 µM; 56% of 450 active; AID 1710;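 active = activation above the mean of solvent-only control wells plus 3 SD, cut at about 10% in these data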;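 note: cells stimulated by isoproterenol with no NPY added so direct agonism is tested; 0% = DMSO with isoproterenol alone and 100% = NPY at EC100 plus isoproterenol; agonism lowers probe fluorescence through less cAMP and CNG channel opening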
Active calls of the source: *; . = no result given.

SMILES	NPY Y2 blocker	NPY1 pot ag	NPY-Y1 antag	Wee1 stabilizer	Hsp70 act	NPY2 pot ag	Wee1 degr conf	others
COC(=O)c1c(NC(=O)c2ccc(C)cc2)csc1C	.	-8.2	.	13.0*	.	-23.1	4.0
CC(=O)Nc1ccc(/C=N/Nc2nc3ccccc3s2)cc1	.	43.4	.	12.7*	.	38.5	10.1*
O=C(O)c1ccc2nc3c(nc2c1)-c1ccccc1C3=O	.	0.5	3.1	17.1*	-0.1	4.5	5.0
Cc1ccc(OCCNC(=O)/C=C/c2ccccc2)cc1C	12.8	-43.7	9.9	-0.8	-0.3	-14.4	.
NC(=O)C1=C[C@@H](c2ccc(Br)cc2)C[C@@H](OCc2ccc(CO)cc2)O1	.	-9.5	0.0	0.7	0.4	-1.6	.
COc1ccc(C2N=C(c3ccccc3)C(C)(C)N2O)cc1 (stereo not given)	1.5	-20.1	-4.2	31.2*	-0.1	0.7	1.2
O=[N+]([O-])c1ccc(C2CCCC/C2=N/OCc2ccc(F)cc2)c([N+](=O)[O-])c1 (stereo not given)	11.8	-15.4	12.4	0.3	-0.4	-14.6	.
CN(C)c1ccc(C(=O)OCc2ccccc2)cc1	7.7	-31.1	7.3	1.1	-0.3	-16.9	.
CC(C)=CCc1c(O)ccc2c1OC(c1ccc(O)c(O)c1)CC2=O (stereo not given)	.	5.9	-3.0	32.7*	-0.4	-3.0	1.9
COc1ccc2c(c1)c(CC(=O)Nc1nnc(C3CC3)s1)c(C)n2C(=O)c1ccc(Cl)cc1	.	48.9	.	6.3	.	48.9*	.	NPY-Y2 pot conf=12.3;NPY-Y1 counter=10.2;NPY-Y1 ag 2=21.0*;CNGC inh=-3.7;Y2 agonist ctr=12.0*
O=C(/C=C/c1ccc2c(c1)OCO2)NCCSCc1c(Cl)cccc1Cl	15.8	-16.2	10.5	2.1	-0.5	-7.0	.
COc1ccccc1-c1cc2nc(C)cc(C)n2n1	.	8.9	.	1.3	.	-14.6	.
Cc1ccccc1OS(=O)(=O)c1cn(C)c(=O)n(C)c1=O	.	7.9	-0.7	1.9	-0.1	15.4	.
Cc1ccc(CSCC(=O)N2CCOCC2)cc1	0.9	7.7	-1.7	13.2*	-0.3	-19.4	0.0
O=C(Nc1ccc(Cl)cn1)C1COc2ccccc2O1 (stereo not given)	.	-13.6	-5.4	19.4*	0.1	-17.4	1.3
O=C1/C(=C\c2ccc(O)c(O)c2)C(c2ccccc2)=NN1c1ccccc1	.	21.4	-5.5	11.4*	-0.2	25.7*	1.8	NPY-Y2 pot conf=9.6;NPY-Y1 counter=7.9;NPY-Y1 ag 2=-1.1;CNGC inh=8.1;Y2 agonist ctr=7.2
O=C(c1ccc(F)cc1F)C1CCN(c2ccc([N+](=O)[O-])cn2)CC1	.	31.3	.	-3.9	.	46.2*	.	NPY-Y2 pot conf=7.6;NPY-Y1 counter=-4.4;NPY-Y1 ag 2=8.1;CNGC inh=7.6;Y2 agonist ctr=11.8*
O=C1c2ccccc2C(=O)N1CN(C(=O)COc1ccc(Cl)cc1Cl)c1cccc(F)c1	-2.7	-1.9	-5.1	-1.0	-0.5	2.0	.
CCc1oc(C(=O)OC)cc1CSC(=N)N	.	2.8	.	1.7	.	-11.4	.
Cc1ccc(Nc2nc(-c3ccncc3)cs2)cc1	.	31.3	-15.1	18.3*	-0.1	35.6*	7.5	NPY-Y2 pot conf=34.7*;NPY-Y1 counter=47.6*;NPY-Y1 ag 2=60.2*;CNGC inh=48.8*;Y2 agonist ctr=45.8*
CCOc1cc(C)nc(NCCc2ccc(OC)c(OC)c2)n1	-0.2	13.3	3.9	0.2	-0.4	15.7	.
Cc1cc(C(=O)N/N=C/c2sccc2C)no1	0.3	2.5	1.4	3.3	-0.2	12.2	.
COc1ccc(Cl)cc1NS(=O)(=O)c1cc(Cl)ccc1OC	-2.3	43.4	-5.7	5.0	-0.3	33.2*	.	NPY-Y2 pot conf=24.0;NPY-Y1 counter=37.8;NPY-Y1 ag 2=28.7*;CNGC inh=25.6*;Y2 agonist ctr=31.6*
Brc1cc2c(cc1Br)OCCOCCOCCOCCO2	.	-2.0	3.1	18.6*	0.2	-4.5	1.6
S=c1nc(SCc2ccccc2)[nH]c2ccccc12	.	-16.9	10.6	-0.2	-0.4	-10.4	.
SMILES	NPY Y2 blocker	NPY1 pot ag	NPY-Y1 antag	Wee1 stabilizer	Hsp70 act	NPY2 pot ag	Wee1 degr conf	others
CCOC1=NN(c2ncc(C(F)(F)F)cc2Cl)C(=O)C1	.	-0.8	-4.7	-2.4	-0.3	11.9	.
CCOc1ccccc1C(=O)N[C@H](C(=O)Nc1cc(S(=O)(=O)N(C)C)ccc1OC)C(C)C	.	-0.3	0.4	0.3	-0.4	11.1	.
Cn1nccc1-c1cc(Cl)cc(Cl)c1O	.	6.7	.	5.2	.	7.4	.
Cc1cc(C)c2sc(N(CCCN(C)C)C(=O)c3ccc(Br)s3)nc2c1	.	15.0	14.8	2.7	0.0	36.9*	.	NPY-Y2 pot conf=73.5*;NPY-Y1 counter=87.8*;NPY-Y1 ag 2=67.5*;CNGC inh=74.9*;Y2 agonist ctr=81.3*
CCN(CC)S(=O)(=O)c1ccc2nc(NC(=O)c3cccs3)sc2c1	0.2	-0.2	0.0	0.4	-0.3	3.8	.
Cc1cc(C)nc(N2CCCC(C(=O)Nc3nc4ccc(S(C)(=O)=O)cc4s3)C2)n1 (stereo not given)	4.0	-29.1	-7.5	10.9*	-0.2	-17.4	-1.6
CN1CCC(Oc2ccc(Sc3ccccc3)cc2)CC1	7.8	-17.0	6.5	2.4	0.2	7.7	.
CC(C)(C)OC(=O)C(Cl)(C(=O)OC(C)(C)C)c1ccc2nnnn2n1	.	1.6	2.1	11.0*	-0.3	4.5	-0.2
O=c1[nH][nH]c2ccccc2c1=O	.	1.1	.	14.3*	.	86.9*	2.3	NPY-Y2 pot conf=1.6;NPY-Y1 counter=5.5;NPY-Y1 ag 2=-11.8;CNGC inh=0.3;Y2 agonist ctr=-3.1
CCCCOC(=O)c1ccc(NC(=O)/C=C/c2cccs2)cc1	2.5	-54.5	10.5	0.7	-0.1	-3.5	.
CC(=O)Nc1ccc(NS(=O)(=O)c2cc(Cl)ccc2Cl)cc1	.	-10.2	.	-1.9	.	-12.4	.
O=C(NC(=S)N(CCO)Cc1ccccc1)c1cc(Br)ccc1Cl	.	3.5	4.8	11.2*	-0.3	-0.6	-1.0
COc1ccc(-c2c[n+](CC(=O)c3ccccc3)c3n2CCCCC3)cc1	.	9.1	.	2.0	.	15.2	.

Source: PubChem
